Key:
ACHN = experiment: Cytotoxicity against human ACHN cells after 24 hrs by SRB assay; format: cell-based
Method in brief: (§1)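 NCI 60-cell screen. Cells grown in RPMI 1640 with 5% FBS and 2 mM L-glutamine, seeded at 5,000–40,000 cells/well, preincubated 24 h at 37 °C in 5% CO2. Drug stock in DMSO, diluted in medium with gentamicin; five final concentrations, 100, 10, 1.0, 0.1 and […]. Time-zero plates were TCA-fixed. Protein read by SRB staining; GI50, TGI and LC50 taken relative to time-zero.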

SNB-19 = experiment: Cytotoxicity against human SNB19 cells after 24 hrs by SRB assay; format: functional; conditions: SNB-19, 24 h
Method in brief: (§2)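 NCI 60-cell screen. Cells are grown in RPMI 1640 with 5% FBS and 2 mM L-glutamine and seeded at 5,000–40,000 cells/well according to doubling time. They are preincubated 24 h at 37 °C in 5% CO2, and Tz plates are TCA-fixed at drug addition. Drug stock is in DMSO, diluted in medium with gentamicin, and tested at five concentrations (100, 10, 1.0, 0.1, […]). Protein is read by SRB staining. GI50, TGI and LC50 are derived relative to time-zero and control wells.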

OVCAR-8 = experiment: Cytotoxicity against human OVCAR8 cells after 24 hrs by SRB assay; format: functional; conditions: OVCAR-8, 24 h
Method in brief: (§3)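 NCI 60-line screen. Cells in RPMI 1640 with 5% FBS and 2 mM L-glutamine, seeded at 5,000–40,000 cells/well by doubling time, then incubated 24 h at 37 °C, 5% CO2 before dosing. Time-zero plates fixed with TCA at drug addition. DMSO stocks diluted in medium with gentamicin to five concentrations, […]. Protein read by SRB staining. GI50, TGI and LC50 derived relative to control and time-zero.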

MDA-MB-435 [1] = experiment: (§4) Cytotoxicity against human MDA-MB-435 cells after 24 hrs by SRB assay; format: cell-based; conditions: mda-mb-435, 24 h; method in brief: as §1
A549 = experiment: Cytotoxicity against human A549 cells after 24 hrs by SRB assay; format: cell-based; conditions: a549, 24 h; method in brief: as §1
OVCAR-3 = experiment: Cytotoxicity against human OVCAR3 cells after 24 hrs by SRB assay; format: cell-based; conditions: ovcar-3, 24 h; method in brief: as §1
[2] = Cytotoxicity against human Hs 578T cells after 24 hrs by SRB assay; format: cell-based; method in brief: as §1
SNB-75 = experiment: Cytotoxicity against human SNB75 cells after 24 hrs by SRB assay; format: functional; conditions: SNB-75, 24 h; method in brief: as §2
SF-539 = experiment: Cytotoxicity against human SF539 cells after 24 hrs by SRB assay; format: functional; conditions: SF-539, 24 h; method in brief: as §3
SN12C = experiment: Cytotoxicity against human SN12C cells after 24 hrs by SRB assay; format: cell-based
Method in brief: (§5)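 NCI 60-cell-line screen: cells grown in RPMI 1640 with 5% FBS and 2 mM L-glutamine, seeded at 5,000–40,000 cells/well by doubling time, and preincubated 24 h at 37 °C in 5% CO2. Time-zero plates were TCA-fixed. DMSO stocks were diluted in medium with gentamicin to five concentrations (100, 10, 1.0, 0.1, […]). Protein was read by SRB, and GI50, TGI and LC50 were derived against time-zero.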

MDA-MB-468 = experiment: Cytotoxicity against human MDA-MB-468 cells after 24 hrs by SRB assay; format: functional; conditions: MDA-MB-468, 24 h; method in brief: as §3
SR = experiment: Cytotoxicity against human SR cells after 24 hrs by SRB assay; format: functional; method in brief: as §2
NCI-H23 = experiment: Cytotoxicity against human NCI-H23 cells after 24 hrs by SRB assay; format: functional; conditions: NCI-H23, 24 h; method in brief: as §3
HOP-92 = experiment: Cytotoxicity against human HOP92 cells after 24 hrs by SRB assay; format: cell-based; conditions: hop-92, 24 h; method in brief: as §1
SW-620 = experiment: Cytotoxicity against human SW620 cells after 24 hrs by SRB assay; format: cell-based; conditions: sw-620, 24 h; method in brief: as §5
DU-145 = experiment: Cytotoxicity against human DU145 cells after 24 hrs by SRB assay; format: cell-based; conditions: du-145, 24 h; method in brief: as §1
HT-29 = experiment: Cytotoxicity against human HT-29 cells after 24 hrs by SRB assay; format: functional; conditions: HT-29, 24 h; method in brief: as §3
SK-MEL-2 [3] = experiment: (§6) Cytotoxicity against human SK-MEL-2 cells after 24 hrs by SRB assay; format: cell-based; conditions: sk-mel-2, 24 h; method in brief: as §1
786-0 = experiment: Cytotoxicity against human 786-0 cells after 24 hrs by SRB assay; format: cell-based; conditions: 786-0, 24 h; method in brief: as §1
MDA-MB-231 = experiment: Cytotoxicity against human MDA-MB-231 cells after 24 hrs by SRB assay; format: functional; conditions: MDA-MB-231, 24 h; method in brief: as §3
NCI-H460 = experiment: Cytotoxicity against human NCI-H460 cells after 24 hrs by SRB assay; format: functional; conditions: NCI-H460, 24 h; method in brief: as §3
MOLT-4 = experiment: Cytotoxicity against human MOLT4 cells after 24 hrs by SRB assay; format: cell-based; conditions: molt-4, 24 h; method in brief: as §1
OVCAR-5 = experiment: Cytotoxicity against human OVCAR5 cells after 24 hrs by SRB assay; format: functional; conditions: OVCAR-5, 24 h; method in brief: as §3
KM12 = experiment: Cytotoxicity against human KM12 cells after 24 hrs by SRB assay; format: functional; conditions: KM12, 24 h; method in brief: as §3
OVCAR-4 [4] = experiment: (§7) Cytotoxicity against human OVCAR4 cells after 24 hrs by SRB assay; format: cell-based; conditions: ovcar-4, 24 h; method in brief: as §1
RXF 393 = experiment: Cytotoxicity against human RXF393 cells after 24 hrs by SRB assay; format: cell-based; conditions: rxf 393, 24 h; method in brief: as §1
SK-MEL-5 = experiment: Cytotoxicity against human SK-MEL-5 cells after 24 hrs by SRB assay; format: cell-based; conditions: sk-mel-5, 24 h; method in brief: as §1
SF-295 = experiment: Cytotoxicity against human SF295 cells after 24 hrs by SRB assay; format: functional; conditions: SF-295, 24 h; method in brief: as §3
CCRF-CEM = experiment: Cytotoxicity against human CCRF-CEM cells after 24 hrs by SRB assay; format: cell-based; method in brief: as §1
SK-MEL-2 [5] = experiment: as §6; format: functional; conditions: SK-MEL-2, 24 h; method in brief: as §3
MDA-MB-435 [6] = experiment: as §4; format: functional; conditions: MDA-MB-435, 24 h; method in brief: as §3
BT-549 = experiment: Cytotoxicity against human BT549 cells after 24 hrs by SRB assay; format: functional; conditions: BT-549, 24 h; method in brief: as §3
SF-268 = experiment: Cytotoxicity against human SF268 cells after 24 hrs by SRB assay; format: cell-based; conditions: sf-268, 24 h; method in brief: as §1
T47D = experiment: Cytotoxicity against human T47D cells after 24 hrs by SRB assay; format: cell-based; method in brief: as §5
OVCAR-4 [7] = experiment: as §7; format: functional; conditions: OVCAR-4, 24 h; method in brief: as §3
U-251 = experiment: Cytotoxicity against human U251 cells after 24 hrs by SRB assay; format: functional; conditions: U-251, 24 h; method in brief: as §2

`COc1ccc(C(=O)/C=C/c2cc3ccccc3[nH]c2=O)cc1` showed an LC50 (ACHN) of 57 µM, a GI50 (SNB-19) of 4.2 µM and a TGI (SNB-19) of 19.1 µM. It also gave a GI50 (OVCAR-8) of 3.57 µM, a TGI (OVCAR-8) greater than 100 µM and an LC50 (MDA-MB-435 [1]) of 91.6 µM. For the same molecule, the LC50 (A549) was greater than 100 µM, the LC50 (OVCAR-3) was 29.8 µM and the LC50 [2] was greater than 100 µM. The GI50 (SNB-75) was 2.29 µM, the TGI (SNB-75) was 10.1 µM and the GI50 (SF-539) was 2.76 µM. The TGI (SF-539) was 7.49 µM, the LC50 (SN12C) was greater than 100 µM and the GI50 (MDA-MB-468) was 2.38 µM. It also gave a TGI (MDA-MB-468) of 5.98 µM, a GI50 (SR) of 2.83 µM and a TGI (SR) greater than 100 µM. The GI50 (NCI-H23) was 2.9 µM, the TGI (NCI-H23) was 14.9 µM and the LC50 (HOP-92) was 80.9 µM. The LC50 (SW-620) was 40.2 µM, the LC50 (DU-145) was 35.8 µM and the GI50 (HT-29) was 3.67 µM. It also gave a TGI (HT-29) greater than 100 µM, an LC50 (SK-MEL-2 [3]) greater than 100 µM and an LC50 (786-0) greater than 100 µM. It also gave a GI50 (MDA-MB-231) of 3.29 µM, a TGI (MDA-MB-231) of 17.9 µM and a GI50 (NCI-H460) of 2.75 µM. For the same molecule, the TGI (NCI-H460) was 8.34 µM, the LC50 (MOLT-4) was greater than 100 µM and the GI50 (OVCAR-5) was 3.6 µM. The TGI (OVCAR-5) was 18.4 µM, the GI50 (KM12) was 2.85 µM and the TGI (KM12) was 7.81 µM. It also gave an LC50 (OVCAR-4 [4]) greater than 100 µM, an LC50 (RXF 393) of 33.5 µM and an LC50 (SK-MEL-5) of 45 µM. For the same molecule, the GI50 (SF-295) was 3.98 µM, the TGI (SF-295) was 18.6 µM and the LC50 (CCRF-CEM) was greater than 100 µM. It also gave a GI50 (SK-MEL-2 [5]) of 3.91 µM, a TGI (SK-MEL-2 [5]) of 40.1 µM and a GI50 (MDA-MB-435 [6]) of 3.92 µM. The TGI (MDA-MB-435 [6]) was 17.4 µM, the GI50 (BT-549) was 2.7 µM and the TGI (BT-549) was 7.9 µM. The LC50 (SF-268) was 40.7 µM, the LC50 (T47D) was greater than 100 µM and the GI50 (OVCAR-4 [7]) was 2.94 µM. The TGI (OVCAR-4 [7]) was greater than 100 µM, the GI50 (U-251) was 2.7 µM and the TGI (U-251) was 10.9 µM.
For `O=C(/C=C/c1cc2ccccc2[nH]c1=O)/C=C/c1cc2ccccc2[nH]c1=O`, the LC50 (ACHN) was greater than 100 µM, the GI50 (SNB-19) was 5.12 µM and the TGI (SNB-19) was greater than 100 µM. The GI50 (OVCAR-8) was 2.6 µM, the TGI (OVCAR-8) was greater than 100 µM and the LC50 (A549) was greater than 100 µM. For the same molecule, the LC50 (OVCAR-3) was greater than 100 µM, the GI50 (SF-539) was 2.13 µM and the TGI (SF-539) was greater than 100 µM. The LC50 (SN12C) was greater than 100 µM, the GI50 (MDA-MB-468) was 1.58 µM and the TGI (MDA-MB-468) was 4.39 µM. It also gave a GI50 (SR) of 1.14 µM, a TGI (SR) greater than 100 µM and a GI50 (NCI-H23) of 2.42 µM. For the same molecule, the TGI (NCI-H23) was 87.7 µM, the LC50 (HOP-92) was greater than 100 µM and the LC50 (SW-620) was greater than 100 µM. For the same molecule, the LC50 (DU-145) was greater than 100 µM, the GI50 (HT-29) was 0.483 µM and the TGI (HT-29) was 1.78 µM. For the same molecule, the LC50 (SK-MEL-2 [3]) was greater than 100 µM, the LC50 (786-0) was greater than 100 µM and the GI50 (MDA-MB-231) was 3.49 µM. It also gave a TGI (MDA-MB-231) greater than 100 µM, a GI50 (NCI-H460) of 4.63 µM and a TGI (NCI-H460) greater than 100 µM. The LC50 (MOLT-4) was greater than 100 µM, the GI50 (KM12) was 0.494 µM and the TGI (KM12) was 1.83 µM. It also gave an LC50 (OVCAR-4 [4]) greater than 100 µM, an LC50 (RXF 393) of 7.73 µM and an LC50 (SK-MEL-5) greater than 100 µM. For the same molecule, the GI50 (SF-295) was 2.64 µM, the LC50 (CCRF-CEM) was greater than 100 µM and the GI50 (SK-MEL-2 [5]) was greater than 100 µM. For the same molecule, the TGI (SK-MEL-2 [5]) was greater than 100 µM, the GI50 (MDA-MB-435 [6]) was 0.258 µM and the TGI (MDA-MB-435 [6]) was 0.81 µM. For the same molecule, the GI50 (BT-549) was 1.9 µM, the TGI (BT-549) was 6.15 µM and the LC50 (SF-268) was greater than 100 µM. It also gave an LC50 (T47D) greater than 100 µM, a GI50 (OVCAR-4 [7]) of 2.06 µM and a TGI (OVCAR-4 [7]) greater than 100 µM. It also gave a GI50 (U-251) of 0.372 µM and a TGI (U-251) of 2.1 µM.
